From the M2OR odorant receptor database

test system: T1, A0A140T8K0; settings: stereoisomer not certain
T1 sequence (whole entry): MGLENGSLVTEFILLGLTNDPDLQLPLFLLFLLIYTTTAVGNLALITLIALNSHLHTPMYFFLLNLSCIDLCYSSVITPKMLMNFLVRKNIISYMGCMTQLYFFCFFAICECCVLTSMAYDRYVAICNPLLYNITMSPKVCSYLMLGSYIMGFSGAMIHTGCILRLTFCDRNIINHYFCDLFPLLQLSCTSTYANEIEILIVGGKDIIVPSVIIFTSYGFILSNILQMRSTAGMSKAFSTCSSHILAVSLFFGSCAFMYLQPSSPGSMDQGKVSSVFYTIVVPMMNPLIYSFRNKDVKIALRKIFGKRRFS
Method in brief: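 Each entry records the cell line, G-protein, co-transfected protein and tags used. Methods varied with the source, often transient luciferase assays in mammalian cell lines. A receptor–molecule pair is called responsive (active) if the original authors judged its signal statistically different from baseline and non-responsive (inactive) otherwise.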

SMILES	odorant receptor agonist call
COc1nccnc1C	inactive
CCOC(=O)CC(C)C	inactive
C1CCOC1	inactive
CC(=O)C1(C)CC2=C(CCCC2(C)C)CC1C (stereo not given)	inactive
CC=Cc1ccc(OC)cc1	inactive
CCCCCCC(C=O)=Cc1ccccc1	inactive
Cc1ccc(C(C)C)cc1	inactive
O=C(OCc1ccccc1)c1ccccc1O	inactive
CC=CC(=O)C1=C(C)CCCC1(C)C	inactive
CC1CC=CCCCCCCCCCC(=O)C1 (stereo not given)	inactive
CCCCC=O	inactive
CC(C)CCN	inactive
CC=C(C)C=O	inactive
CSSSC	inactive
Cc1ccccc1OC(=O)C(C)C	inactive
CCCCCOC(=O)CCC	inactive
OCC=Cc1ccccc1	inactive
CC(=O)C=CC1=C(C)CCCC1(C)C	inactive

SMILES	odorant receptor agonist call
CCN(CC)CC	inactive
C=C1C2CCC(C2)C1(C)C (stereo not given)	inactive
Cc1ccc2c(c1)OCC(=O)CO2	inactive
C=CC(=C)CCC=C(C)CCC=C(C)C	inactive
CCC(C)O (stereo not given)	inactive
CCCCCOC(=O)CC	inactive
CCc1ccccc1O	inactive
C=C(C)C1CC=C(C)CC1 (stereo not given)	inactive
CC(=O)OCc1ccc2c(c1)OCO2	inactive
CC(=O)OCCc1ccccc1	inactive
CC(=O)OC1(C)CCC23CC1C(C)(C)C2CCC3C (stereo not given)	inactive
C=CC(=C)CCC=C(C)C	inactive
OCCCCCCCCCO	inactive
Cc1ccc(C(C)C)c(O)c1	inactive
OCCc1ccccc1	inactive
C1CCOCC1	inactive
CCCC(C)C(=O)OCC (stereo not given)	inactive
